Assay results published in paper PMC8083113 (Journal of medicinal chemistry, 2021).
Like-named read-outs stand apart in the source and are kept apart here. Blank lines part the entries; values can stand above or below the molecule they belong to.

What was measured:
BxPC-3 [1] = test: Colony formation assay in BxPC-3; format: cell-based; details: BxPC-3, 7–10 days
pSTAT3 = test: Western blot of pSTAT3 in BxPC-3; format: cell-based; details: BxPC-3, 16 h treatment
In short: (§1)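 BxPC-3 cells (500 × 10^3/well) are treated with the test compound (concentrations up to 5 μM) for 16 h. They are lysed at 4 °C by sonication in Tris/NaCl/Triton X-100/SDS buffer, pH 7.4, with protease and phosphatase inhibitors. Protein is measured by BCA, run on 10 or 12% gels and transferred to PVDF. Blots are probed overnight at 4 °C for STAT3/pSTAT3 (1:1000) and GAPDH (1:4000), imaged by near-infrared fluorescence, and quantified by densitometry.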

BxPC-3 [2] = test: MTT cytotoxicity assay in BxPC-3; format: cell-based
In short: (§2)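 Cells (3000–6000/well) are seeded and left overnight, then exposed to the test compound or DMSO vehicle for 3 days. MTT (3 mg/ml) is added for 3 h at 37 °C, and the formazan is dissolved in DMSO and read at 570 nm. IC50 comes from dose-response curves from three independent experiments, reported as mean ± SD.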

STAT3 [3] = biological target: T1, STAT3 (Homo sapiens, UniProt P40763); test: Western blot of STAT3 in BxPC-3; format: cell-based; details: for effect on STAT3 expression: BxPC-3, 16 h, XD2–162 up to 5 μM, 1–6 at 0.5 μM
T1 sequence (P40763 whole entry): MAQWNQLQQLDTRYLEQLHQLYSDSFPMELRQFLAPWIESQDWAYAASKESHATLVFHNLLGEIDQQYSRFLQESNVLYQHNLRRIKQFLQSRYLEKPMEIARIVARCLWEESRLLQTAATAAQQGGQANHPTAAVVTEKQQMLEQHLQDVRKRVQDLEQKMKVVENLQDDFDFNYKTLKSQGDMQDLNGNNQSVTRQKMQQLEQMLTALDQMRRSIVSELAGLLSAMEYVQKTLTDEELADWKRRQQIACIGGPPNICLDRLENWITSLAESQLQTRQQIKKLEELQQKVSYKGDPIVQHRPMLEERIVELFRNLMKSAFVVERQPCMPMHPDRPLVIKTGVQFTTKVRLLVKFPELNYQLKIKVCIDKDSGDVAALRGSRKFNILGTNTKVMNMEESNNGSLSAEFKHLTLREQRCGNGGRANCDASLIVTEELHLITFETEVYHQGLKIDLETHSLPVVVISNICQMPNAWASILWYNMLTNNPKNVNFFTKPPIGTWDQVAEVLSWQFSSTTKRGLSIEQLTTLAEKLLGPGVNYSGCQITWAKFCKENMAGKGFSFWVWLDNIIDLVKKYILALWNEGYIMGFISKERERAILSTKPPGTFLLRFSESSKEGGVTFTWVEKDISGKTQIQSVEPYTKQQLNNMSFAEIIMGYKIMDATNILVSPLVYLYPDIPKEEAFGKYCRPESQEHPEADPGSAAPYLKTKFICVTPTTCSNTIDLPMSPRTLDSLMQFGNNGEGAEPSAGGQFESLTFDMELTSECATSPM
In short: as §1

GSPT1 = GSPT1 (Homo sapiens, UniProt P15170); test: Western blot of GSPT1 in BxPC-3; format: cell-based
GSPT1, sequence (Q96SW2 whole entry partner): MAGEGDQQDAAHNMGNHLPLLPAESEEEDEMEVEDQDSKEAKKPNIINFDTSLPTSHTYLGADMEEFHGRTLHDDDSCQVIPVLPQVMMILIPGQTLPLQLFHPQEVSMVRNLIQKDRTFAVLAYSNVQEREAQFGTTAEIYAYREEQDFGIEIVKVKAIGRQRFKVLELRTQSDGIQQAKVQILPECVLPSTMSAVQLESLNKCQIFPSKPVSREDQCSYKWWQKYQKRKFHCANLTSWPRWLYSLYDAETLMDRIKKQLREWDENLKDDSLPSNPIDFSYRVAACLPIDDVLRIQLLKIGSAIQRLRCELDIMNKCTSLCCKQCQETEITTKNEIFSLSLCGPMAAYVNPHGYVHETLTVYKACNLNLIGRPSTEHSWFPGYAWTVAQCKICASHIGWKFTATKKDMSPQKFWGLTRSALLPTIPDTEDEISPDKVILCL
GSPT1, sequence (Q16531 whole entry partner): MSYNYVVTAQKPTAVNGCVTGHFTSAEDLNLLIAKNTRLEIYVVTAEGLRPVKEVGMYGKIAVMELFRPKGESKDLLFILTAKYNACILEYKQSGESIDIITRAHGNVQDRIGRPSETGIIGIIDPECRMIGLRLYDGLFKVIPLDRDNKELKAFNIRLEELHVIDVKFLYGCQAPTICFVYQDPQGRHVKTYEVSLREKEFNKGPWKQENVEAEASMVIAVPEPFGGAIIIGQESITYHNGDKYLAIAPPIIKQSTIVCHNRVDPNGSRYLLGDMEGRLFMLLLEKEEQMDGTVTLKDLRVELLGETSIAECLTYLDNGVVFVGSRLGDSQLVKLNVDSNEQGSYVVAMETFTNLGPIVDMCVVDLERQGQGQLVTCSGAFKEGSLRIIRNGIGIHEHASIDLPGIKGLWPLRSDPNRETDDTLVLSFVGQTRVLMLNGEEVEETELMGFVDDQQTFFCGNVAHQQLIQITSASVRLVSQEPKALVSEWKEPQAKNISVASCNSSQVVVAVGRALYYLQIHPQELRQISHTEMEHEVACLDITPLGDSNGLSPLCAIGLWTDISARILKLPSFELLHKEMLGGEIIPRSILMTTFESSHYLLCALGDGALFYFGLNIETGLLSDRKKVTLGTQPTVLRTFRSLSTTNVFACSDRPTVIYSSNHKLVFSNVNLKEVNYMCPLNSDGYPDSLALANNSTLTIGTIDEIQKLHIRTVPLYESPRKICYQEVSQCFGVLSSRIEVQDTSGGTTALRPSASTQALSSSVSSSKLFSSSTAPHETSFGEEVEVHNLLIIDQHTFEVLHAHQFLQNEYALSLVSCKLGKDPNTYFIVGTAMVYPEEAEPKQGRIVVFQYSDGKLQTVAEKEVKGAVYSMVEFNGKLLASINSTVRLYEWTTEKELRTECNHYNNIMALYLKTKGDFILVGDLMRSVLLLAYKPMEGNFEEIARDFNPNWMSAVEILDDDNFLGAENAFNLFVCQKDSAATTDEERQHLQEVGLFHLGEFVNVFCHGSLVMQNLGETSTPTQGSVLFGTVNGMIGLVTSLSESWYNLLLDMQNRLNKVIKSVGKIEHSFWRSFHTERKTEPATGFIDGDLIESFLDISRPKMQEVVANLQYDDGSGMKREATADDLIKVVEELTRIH
GSPT1, sequence (P15170 whole entry): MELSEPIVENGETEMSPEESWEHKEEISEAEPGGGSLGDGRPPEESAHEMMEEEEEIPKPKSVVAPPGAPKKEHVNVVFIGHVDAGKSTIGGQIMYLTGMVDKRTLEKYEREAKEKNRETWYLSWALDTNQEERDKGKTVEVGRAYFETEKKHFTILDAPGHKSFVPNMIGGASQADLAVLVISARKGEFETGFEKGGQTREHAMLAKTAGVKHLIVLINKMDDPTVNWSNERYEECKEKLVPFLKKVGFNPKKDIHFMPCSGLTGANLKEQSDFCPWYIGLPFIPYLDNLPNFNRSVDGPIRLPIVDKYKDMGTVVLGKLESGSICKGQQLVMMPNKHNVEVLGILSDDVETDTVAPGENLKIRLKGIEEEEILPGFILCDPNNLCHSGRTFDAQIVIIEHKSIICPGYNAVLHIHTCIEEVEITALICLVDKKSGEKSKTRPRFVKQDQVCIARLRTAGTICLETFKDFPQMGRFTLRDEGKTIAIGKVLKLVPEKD
In short: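 BxPC-3 cells (500 × 10^3/well) are exposed to the test compound for 16 h and lysed by sonication at 4 °C in Tris/NaCl/Triton/SDS buffer, pH 7.4, with protease and phosphatase inhibitors. After BCA quantitation, SDS-PAGE and PVDF transfer, membranes are probed overnight at 4 °C with anti-GSPT (1:1000) and GAPDH (1:4000). Detection uses near-infrared secondaries, with densitometric quantification.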

ZFP91 = ZFP91 (Homo sapiens, UniProt Q96JP5+Q96SW2); test: Western blot of ZFP91 in BxPC-3; format: cell-based
ZFP91, sequence (Q96JP5 whole entry): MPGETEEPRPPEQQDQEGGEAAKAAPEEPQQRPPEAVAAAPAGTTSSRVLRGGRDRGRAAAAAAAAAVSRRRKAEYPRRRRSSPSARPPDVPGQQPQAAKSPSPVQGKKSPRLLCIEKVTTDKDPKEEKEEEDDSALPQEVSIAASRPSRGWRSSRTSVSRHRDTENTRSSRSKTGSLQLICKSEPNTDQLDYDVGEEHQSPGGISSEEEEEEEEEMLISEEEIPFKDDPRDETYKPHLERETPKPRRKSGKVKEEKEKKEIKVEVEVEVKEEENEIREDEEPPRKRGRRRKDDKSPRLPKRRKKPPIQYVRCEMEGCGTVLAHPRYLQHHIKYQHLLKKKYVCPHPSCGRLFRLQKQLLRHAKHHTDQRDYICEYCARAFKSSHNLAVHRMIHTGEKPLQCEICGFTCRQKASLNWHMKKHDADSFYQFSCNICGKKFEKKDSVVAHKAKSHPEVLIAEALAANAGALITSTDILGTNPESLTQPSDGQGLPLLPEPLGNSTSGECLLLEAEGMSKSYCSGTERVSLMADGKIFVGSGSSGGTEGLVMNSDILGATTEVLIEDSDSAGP
ZFP91, sequence (Q96SW2 whole entry): as the sequence (Q96SW2 whole entry partner) above
ZFP91, sequence (Q16531 whole entry partner): as the sequence (Q16531 whole entry partner) above

STAT3 [4] = biological target: T1, STAT3; test: Western blot of STAT3 in OVCAR-3; format: cell-based; details: OVCAR-3, negative control incapable of binding CRBN
In short: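 OVCAR-3 cells are seeded at 500 × 10^3/well and treated with the test compound at several concentrations and times (read-out at 12 h). Lysis is by sonication at 4 °C in Tris/NaCl/Triton X-100/SDS buffer, pH 7.4, with protease and phosphatase inhibitors. After BCA quantitation, SDS-PAGE and PVDF transfer, blots are probed for STAT3 (1:1000) and GAPDH (1:4000) and imaged by near-infrared fluorescence.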

MIA PaCa-2 = test: MTT cytotoxicity assay in MIA PaCa-2; format: cell-based; details: read-out: IC50 (μM) MIA PaCa-2, 3 days, mean ± SD
In short: as §2

MTT assay = format: cell-based; details: Table S4
[5] = Table S4; cited from earlier work
tumor = details: within two weeks; cited from earlier work
STAT3 [6] = biological target: T1, STAT3; details: leukemia and lymphoma cell lines; cited from earlier work
[7] = Homo sapiens, BXPC-3, 72 h, read-out: IC50 (μM) BxPC-3, MTT assay, 3 days, mean ± SD
[8] = read-out: IC50 (μM) BxPC-3, MTT assay, 3 days, mean ± SD

concentration at which a decrease in STAT3 protein expression was observed (STAT3 [3]; BxPC-3, 16 h treatment): 5 µM | GSPT1 protein level (GSPT1): did not degrade | ZFP91 expression at the earlier time point (ZFP91; BxPC-3, 4 h): no effect
Molecule: O=C1CCC(N2C(=O)c3cccc(NCCCCCC4CCN(CCNC(=O)c5cc6c(o5)C(=O)c5ccccc5C6=O)CC4)c3C2=O)C(=O)N1 (stereo not shown) [3–6d, N-(2-(4-(5-((2-(2,6-dioxopiperidin-3-yl)-1,3-dioxoisoindolin-4-yl)amino)pentyl)piperidin-1-yl)ethyl)-4,9-dioxo-4,9-dihydronaphtho[2,3-b]furan-2-carboxamide]
inhibition of colony formation (BxPC-3 [1]): greater inhibitory activity than napabucasin | concentration at which a decrease in pSTAT3 level was achieved (pSTAT3): 1 μM | IC50 (BxPC-3 [2]; [7]): < 1 µM

activity on STAT3 expression compared with XD97 (STAT3 [4]): comparable activity to XD97
Molecule: O=C(NCCOCCOCCNc1cccc2c1C(=O)N(C1CCCNC1=O)C2=O)c1cc2c(o1)C(=O)c1ccccc1C2=O (stereo not shown) [10–5, N-(2-(2-(2-((1,3-dioxo-2-(2-oxopiperidin-3-yl)isoindolin-4-yl)amino)ethoxy)ethoxy)ethyl)-4,9-dioxo-4,9-dihydronaphtho[2,3-b]furan-2-carboxamide]

Molecule: N-(5-(2-(2,6-dioxopiperidin-3-yl)-1-oxoisoindolin-4-yl)pentyl)-4,9-dioxo-4,9-dihydronaphtho[2,3-b]furan-2-carboxamide [8–1]
IC50 (BxPC-3 [2]; [8]): 13.8 ± 7.7 µM | IC50 (MIA PaCa-2): 6.4 ± 3.4 µM

Molecule: Nc1cccc2c1C(=O)N(C1CCC(=O)NC1=O)C2=O (stereo not shown) [Pomalidomide]
no cytotoxicity in the MTT assay up to (MTT assay): > 30 µM

effect on STAT3 expression (STAT3 [3]): did not have any effect
Molecule: O=C(NCCN1CCCCC1)c1cc2c(o1)C(=O)c1ccccc1C2=O [1–6, reference compound]
greater cytotoxicity than napabucasin [5]: > 10 fold

Molecule: NC(=O)CC[C@H](NC(=O)[C@@H]1CC[C@@H]2CCN(C(=O)CCCCCC#Cc3cccc4c3CN(C3CCC(=O)NC3=O)C4=O)C[C@H](NC(=O)c3cc4cc(C(F)(F)P(=O)(O)O)ccc4[nH]3)C(=O)N21)C(=O)NC(c1ccccc1)c1ccccc1 (stereo partly shown) [SD-36]
tumor response (tumor): complete tumor regression | DC50 values for STAT3 degradation (in words) (STAT3 [6]): nanomolar

Molecule: N-(2-(2-(2-((2-(2,6-dioxopiperidin-3-yl)-1,3-dioxoisoindolin-5-yl)amino)ethoxy)ethoxy)ethyl)-4,9-dioxo-4,9-dihydronaphtho[2,3-b]furan-2-carboxamide [6–6c]
IC50 (BxPC-3 [2]; [8]): 23.8 ± 3.9 µM | IC50 (MIA PaCa-2): 10.5 ± 3 µM

GSPT1 protein level (GSPT1): not affected | ZFP91 protein level (ZFP91; BxPC-3, 16 h, up to 3 μM): no effect
Molecule: CC(=O)c1cc2c(o1)C(=O)c1ccccc1C2=O [NP, 2-acetylbenzo[f][1]benzofuran-4,9-dione, reference compound]

Molecule: O=C1CCC(N2C(=O)c3cccc(NCCCC4CCN(CCNC(=O)c5cc6c(o5)C(=O)c5ccccc5C6=O)CC4)c3C2=O)C(=O)N1 (stereo not shown) [3–6c, N-(2-(4-(3-((2-(2,6-dioxopiperidin-3-yl)-1,3-dioxoisoindolin-4-yl)amino)propyl)piperidin-1-yl)ethyl)-4,9-dioxo-4,9-dihydronaphtho[2,3-b]furan-2-carboxamide]
IC50 (BxPC-3 [2]; [7]): < 1 µM

Molecule: O=C1CCC(N2C(=O)c3cccc(OCCCCNC(=O)c4cc5c(o4)C(=O)c4ccccc4C5=O)c3C2=O)C(=O)N1 (stereo not shown) [5–5a, N-(4-((2-(2,6-dioxopiperidin-3-yl)-1,3-dioxoisoindolin-4-yl)oxy)butyl)-4,9-dioxo-4,9-dihydronaphtho[2,3-b]furan-2-carboxamide]
fold more potent than 5–5b (BxPC-3 [2]; cytotoxicity IC50): ~2 fold

effect on STAT3 expression (STAT3 [3]): did not have any effect
Molecule: CN1C(=O)CCC(N2C(=O)c3cccc(NCCCCCC4CCN(CCNC(=O)c5cc6c(o5)C(=O)c5ccccc5C6=O)CC4)c3C2=O)C1=O (stereo not shown) [11–7, N-(2-(4-(5-((2-(1-methyl-2,6-dioxopiperidin-3-yl)-1,3-dioxoisoindolin-4-yl)amino)pentyl)piperidin-1-yl)ethyl)-4,9-dioxo-4,9-dihydronaphtho[2,3-b]furan-2-carboxamide]
concentration at which a decrease in pSTAT3 level was achieved (pSTAT3): 5 μM
